In PubChem BioAssay AID2805 (Sanford-Burnham Center for Chemical Genomics, 2010):
The campaign covered roughly 330,000 compounds. About 780 (0.24%) were called active. Only a selection was taken, and actives are over-represented in it overall. Unmarked numbers belong to inactive results.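 How the source made its calls: active means activation factor of at least 2 at 20 µM; inactive means the rest.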

test system: intestinal alkaline phosphatase [Mus musculus]; test: mouse intestinal phosphatase enzyme activation – biochemical, luminescence, uHTS, primary screen (AID 2805); conditions: muIAP, CDP-Star luminescence, 30 min, at 10 µM, hits give high values
Outline: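 System: mouse IAP enzyme. Reagent: CDP-Star chemiluminescent phosphatase substrate. Benchmarks: DMSO wells, no-enzyme wells. Times: 30 min enzyme-substrate-compound incubation at room temperature. Detection: luminescence from enzymatic CDP-Star hydrolysis. Doses: test compounds delivered from DMSO solution.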

Structure (SMILES)	activation factor
Cc1cc(C)cc(NC(=S)NC2CC3CCCC(C2)N3Cc2cccs2)c1 (stereo not given)	5.54 (active)
O=C1C2(Cl)C3(Cl)C4(Cl)C(Cl)(Cl)C5(Cl)C3(Cl)C1(Cl)C5(Cl)C24Cl (stereo not given)	0.917 [1 = vehicle-only enzyme signal, 0 = enzyme-free wells]
O=C1NC(=O)C(C/C=C/c2ccccc2)C(=O)N1	0.991
N#CC1=C(N)Oc2c(c(=O)oc3ccccc23)C1c1ccccc1OC(=O)c1cccs1 (stereo not given)	0.989
C=CCn1c(O)c(/C=N/N2CCOCC2)c(=O)[nH]c1=S	1.03
